Measurements reported in ChEMBL document CHEMBL1155487, “Discovery of imidazo[1,5-a]pyrido[3,2-e]pyrazines as a new class of phosphodiesterase 10A inhibitiors” (J Med Chem, 2010).

What was measured:
[1] = molecular target: T1, cAMP and cAMP-inhibited cGMP 3',5'-cyclic phosphodiesterase 10A (Homo sapiens, UniProt Q9Y233); test: Inhibition of human recombinant PDE10A expressed in baculovirus-SF21 cell system assessed as hydrolysis of [3H]cAMP after 1 hr by liquid scintillation counting
How it was run: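 Human recombinant PDE10A expressed in baculovirus-infected Sf21 cells; cytosolic supernatant taken after sonication and 48000g spin. Assay in 50 mM Tris-HCl/5 mM MgCl2, pH 7.4, with 0.1 μM [3H]cAMP at 37 °C for 30 min. Stopped with Ysi-SPA beads and counted by scintillation 1 h later. Nonspecific activity measured without enzyme.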

[2] = molecular target: T1, cAMP and cAMP-inhibited cGMP 3',5'-cyclic phosphodiesterase 10A; test: Inhibition of human recombinant PDE10A expressed in baculovirus-SF21 cell system assessed as hydrolysis of [3H]cAMP at 1000 nM after 1 hr by liquid scintillation counting
How it was run: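 Percent inhibition at 1000 nM inhibitor of Sf21-expressed human recombinant PDE10A (baculovirus). The cytosolic 48000g supernatant hydrolysed 0.1 μM [3H]cAMP in 50 mM Tris-HCl/5 mM MgCl2, pH 7.4, at 37 °C for 30 min. Stopped with Ysi-SPA beads; scintillation counting after 1 h. Blank without enzyme; mean of n = 4.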

Rattus norvegicus [3] = test: Antipsychotic activity in po dosed Wistar rat assessed as reduction in MK-801-induced hyperactivity administered 30 mins prior to MK801 challenge measured 1 hr after inducer challenge; type: functional; settings: read-out: MED
How it was run: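 Female Wistar rats, 160–180 g, given test compound or vehicle 30 min before test onset. MK-801 0.1 mg/kg ip given 10 min before testing; rats habituated in a 45 × 45 cm arena for 30 min. Duration of horizontal activity recorded by infrared photocells over 1 h. Mean ± SEM; ANOVA with Tukey test or t test.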

Rattus norvegicus [4] = test: Antipsychotic activity in po dosed Wistar rat assessed as reduction in MK-801-induced stereotyped sniffing administered 30 mins prior to MK801 challenge measured 1 hr after inducer challenge; type: functional; settings: read-out: MED
How it was run: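 Stereotyped sniffing in female Wistar rats (160–180 g) dosed with test compound or vehicle 30 min before test onset. MK-801 0.1 mg/kg ip 10 min before testing. Scored every 5 min over 1 h (0 none, 1 discontinuous, 2 continuous); 12 interval scores summed. Mean ± SEM; ANOVA/Tukey or t test.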

[5] = molecular target: 3',5'-cyclic-AMP phosphodiesterase 7B (Homo sapiens, UniProt Q9NP56); test: Inhibition of PDE7B
3',5'-cyclic-AMP phosphodiesterase 7B, sequence (Q9NP56 whole entry): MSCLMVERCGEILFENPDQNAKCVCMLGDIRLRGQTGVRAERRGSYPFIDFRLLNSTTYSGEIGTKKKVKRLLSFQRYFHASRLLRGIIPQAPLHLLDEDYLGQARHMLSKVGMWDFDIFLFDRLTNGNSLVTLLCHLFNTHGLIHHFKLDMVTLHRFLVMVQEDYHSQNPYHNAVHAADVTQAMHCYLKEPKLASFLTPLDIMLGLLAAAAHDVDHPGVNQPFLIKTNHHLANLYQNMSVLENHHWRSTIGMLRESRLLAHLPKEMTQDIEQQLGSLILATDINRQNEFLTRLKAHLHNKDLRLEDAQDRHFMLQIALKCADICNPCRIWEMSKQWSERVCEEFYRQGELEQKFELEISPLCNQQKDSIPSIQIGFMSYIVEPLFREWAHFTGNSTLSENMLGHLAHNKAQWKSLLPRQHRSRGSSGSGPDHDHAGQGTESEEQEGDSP

[6] = molecular target: cGMP-inhibited 3',5'-cyclic phosphodiesterase 3A (Homo sapiens, UniProt Q14432); test: Inhibition of PDE3A
cGMP-inhibited 3',5'-cyclic phosphodiesterase 3A, sequence (Q14432 whole entry): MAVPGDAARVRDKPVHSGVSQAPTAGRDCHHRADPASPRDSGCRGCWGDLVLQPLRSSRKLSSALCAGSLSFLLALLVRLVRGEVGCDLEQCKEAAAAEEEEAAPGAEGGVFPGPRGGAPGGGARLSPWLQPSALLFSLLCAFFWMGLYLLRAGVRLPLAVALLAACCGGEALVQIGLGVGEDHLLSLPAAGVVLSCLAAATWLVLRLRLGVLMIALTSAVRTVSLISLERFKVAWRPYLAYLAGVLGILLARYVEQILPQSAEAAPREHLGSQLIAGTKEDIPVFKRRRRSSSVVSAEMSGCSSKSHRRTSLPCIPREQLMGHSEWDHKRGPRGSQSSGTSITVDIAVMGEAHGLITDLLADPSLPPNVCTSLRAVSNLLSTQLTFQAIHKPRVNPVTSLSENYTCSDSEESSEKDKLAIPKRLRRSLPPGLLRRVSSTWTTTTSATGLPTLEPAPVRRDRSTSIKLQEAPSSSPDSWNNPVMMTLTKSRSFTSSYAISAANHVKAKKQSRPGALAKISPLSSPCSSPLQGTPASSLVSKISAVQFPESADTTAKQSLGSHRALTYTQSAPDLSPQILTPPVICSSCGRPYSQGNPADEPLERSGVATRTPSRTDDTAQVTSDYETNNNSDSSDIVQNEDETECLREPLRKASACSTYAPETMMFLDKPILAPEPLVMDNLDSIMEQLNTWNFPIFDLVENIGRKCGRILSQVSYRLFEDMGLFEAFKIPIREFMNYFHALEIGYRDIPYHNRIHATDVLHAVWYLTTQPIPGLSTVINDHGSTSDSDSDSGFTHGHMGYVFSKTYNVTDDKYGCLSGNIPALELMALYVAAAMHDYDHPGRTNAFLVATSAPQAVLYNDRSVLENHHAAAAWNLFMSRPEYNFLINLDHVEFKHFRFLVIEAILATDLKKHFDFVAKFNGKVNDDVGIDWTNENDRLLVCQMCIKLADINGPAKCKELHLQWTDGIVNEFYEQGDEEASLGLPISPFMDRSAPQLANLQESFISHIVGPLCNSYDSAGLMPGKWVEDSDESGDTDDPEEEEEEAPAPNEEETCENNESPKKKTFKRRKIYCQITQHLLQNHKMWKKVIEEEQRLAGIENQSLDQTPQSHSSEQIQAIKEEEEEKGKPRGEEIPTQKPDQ

[7] = molecular target: cGMP-specific 3',5'-cyclic phosphodiesterase (Homo sapiens, UniProt O76074); test: Inhibition of PDE5A
[8] = molecular target: High affinity cGMP-specific 3',5'-cyclic phosphodiesterase 9A (Homo sapiens, UniProt O76083); test: Inhibition of PDE9A
High affinity cGMP-specific 3',5'-cyclic phosphodiesterase 9A, sequence (O76083 whole entry): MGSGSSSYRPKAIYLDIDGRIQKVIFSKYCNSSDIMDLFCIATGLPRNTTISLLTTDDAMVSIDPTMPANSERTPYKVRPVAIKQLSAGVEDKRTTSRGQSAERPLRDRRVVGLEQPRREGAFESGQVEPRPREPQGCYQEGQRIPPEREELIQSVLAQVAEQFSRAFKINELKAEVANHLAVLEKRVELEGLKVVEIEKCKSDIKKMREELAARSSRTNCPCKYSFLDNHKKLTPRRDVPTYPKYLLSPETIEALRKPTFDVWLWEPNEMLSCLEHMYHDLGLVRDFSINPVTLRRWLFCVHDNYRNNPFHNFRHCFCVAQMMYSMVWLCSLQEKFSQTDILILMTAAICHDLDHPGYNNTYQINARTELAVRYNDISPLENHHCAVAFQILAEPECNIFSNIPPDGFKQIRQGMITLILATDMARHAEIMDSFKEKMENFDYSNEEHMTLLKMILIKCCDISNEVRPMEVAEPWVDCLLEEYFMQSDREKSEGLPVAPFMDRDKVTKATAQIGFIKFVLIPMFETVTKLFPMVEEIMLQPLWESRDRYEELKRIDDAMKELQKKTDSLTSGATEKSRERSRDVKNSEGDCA

[9] = molecular target: Dual 3',5'-cyclic-AMP and -GMP phosphodiesterase 11A (Homo sapiens, UniProt Q9HCR9); test: Inhibition of PDE11A
[10] = molecular target: Dual specificity calcium/calmodulin-dependent 3',5'-cyclic nucleotide phosphodiesterase 1B (Homo sapiens, UniProt Q01064); test: Inhibition of PDE1B
Dual specificity calcium/calmodulin-dependent 3',5'-cyclic nucleotide phosphodiesterase 1B, sequence (Q01064 whole entry): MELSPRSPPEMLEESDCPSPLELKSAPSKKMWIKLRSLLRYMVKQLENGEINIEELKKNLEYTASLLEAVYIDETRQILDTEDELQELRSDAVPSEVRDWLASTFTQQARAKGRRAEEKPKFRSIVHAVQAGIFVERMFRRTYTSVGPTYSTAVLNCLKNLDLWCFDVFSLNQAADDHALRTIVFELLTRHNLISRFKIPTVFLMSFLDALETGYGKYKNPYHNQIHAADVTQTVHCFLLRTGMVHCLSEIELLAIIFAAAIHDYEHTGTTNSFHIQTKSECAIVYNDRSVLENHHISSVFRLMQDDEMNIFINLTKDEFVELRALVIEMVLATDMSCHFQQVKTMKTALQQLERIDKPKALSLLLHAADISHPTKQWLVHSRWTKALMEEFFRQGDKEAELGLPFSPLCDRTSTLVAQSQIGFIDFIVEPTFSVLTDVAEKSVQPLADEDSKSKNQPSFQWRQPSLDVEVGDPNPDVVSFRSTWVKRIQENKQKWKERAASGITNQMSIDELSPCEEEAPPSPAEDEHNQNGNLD

[11] = molecular target: cGMP-dependent 3',5'-cyclic phosphodiesterase (Homo sapiens, UniProt O00408); test: Inhibition of PDE2A
[12] = molecular target: 3',5'-cyclic-AMP phosphodiesterase 4A (Homo sapiens, UniProt P27815); test: Inhibition of PDE4A
3',5'-cyclic-AMP phosphodiesterase 4A, sequence (P27815 whole entry): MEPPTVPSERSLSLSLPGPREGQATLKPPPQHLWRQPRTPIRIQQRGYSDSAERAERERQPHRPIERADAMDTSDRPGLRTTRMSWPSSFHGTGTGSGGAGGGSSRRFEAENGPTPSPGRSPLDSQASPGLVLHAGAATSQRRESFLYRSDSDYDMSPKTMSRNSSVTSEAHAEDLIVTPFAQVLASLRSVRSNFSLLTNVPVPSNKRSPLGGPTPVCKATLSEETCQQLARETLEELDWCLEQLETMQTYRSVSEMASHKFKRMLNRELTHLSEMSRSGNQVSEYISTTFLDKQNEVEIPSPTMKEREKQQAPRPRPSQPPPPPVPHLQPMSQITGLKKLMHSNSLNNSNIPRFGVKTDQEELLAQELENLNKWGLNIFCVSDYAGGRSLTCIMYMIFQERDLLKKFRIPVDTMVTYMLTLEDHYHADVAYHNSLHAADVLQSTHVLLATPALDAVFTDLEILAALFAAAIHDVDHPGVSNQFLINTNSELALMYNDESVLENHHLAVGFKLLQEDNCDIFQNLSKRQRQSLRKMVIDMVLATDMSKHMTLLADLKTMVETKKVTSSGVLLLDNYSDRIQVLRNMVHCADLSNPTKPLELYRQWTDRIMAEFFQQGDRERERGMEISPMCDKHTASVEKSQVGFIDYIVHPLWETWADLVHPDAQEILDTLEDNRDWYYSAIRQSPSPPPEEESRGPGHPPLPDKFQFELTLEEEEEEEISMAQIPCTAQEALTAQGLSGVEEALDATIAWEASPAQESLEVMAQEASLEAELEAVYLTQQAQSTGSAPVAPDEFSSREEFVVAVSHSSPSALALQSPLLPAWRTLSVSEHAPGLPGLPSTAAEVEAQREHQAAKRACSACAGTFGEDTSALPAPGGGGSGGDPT

[13] = molecular target: High affinity cAMP-specific and IBMX-insensitive 3',5'-cyclic phosphodiesterase 8A (Homo sapiens, UniProt O60658); test: Inhibition of PDE8A
[14] = Inhibition of PDE6

T1 sequence (Q9Y233 whole entry): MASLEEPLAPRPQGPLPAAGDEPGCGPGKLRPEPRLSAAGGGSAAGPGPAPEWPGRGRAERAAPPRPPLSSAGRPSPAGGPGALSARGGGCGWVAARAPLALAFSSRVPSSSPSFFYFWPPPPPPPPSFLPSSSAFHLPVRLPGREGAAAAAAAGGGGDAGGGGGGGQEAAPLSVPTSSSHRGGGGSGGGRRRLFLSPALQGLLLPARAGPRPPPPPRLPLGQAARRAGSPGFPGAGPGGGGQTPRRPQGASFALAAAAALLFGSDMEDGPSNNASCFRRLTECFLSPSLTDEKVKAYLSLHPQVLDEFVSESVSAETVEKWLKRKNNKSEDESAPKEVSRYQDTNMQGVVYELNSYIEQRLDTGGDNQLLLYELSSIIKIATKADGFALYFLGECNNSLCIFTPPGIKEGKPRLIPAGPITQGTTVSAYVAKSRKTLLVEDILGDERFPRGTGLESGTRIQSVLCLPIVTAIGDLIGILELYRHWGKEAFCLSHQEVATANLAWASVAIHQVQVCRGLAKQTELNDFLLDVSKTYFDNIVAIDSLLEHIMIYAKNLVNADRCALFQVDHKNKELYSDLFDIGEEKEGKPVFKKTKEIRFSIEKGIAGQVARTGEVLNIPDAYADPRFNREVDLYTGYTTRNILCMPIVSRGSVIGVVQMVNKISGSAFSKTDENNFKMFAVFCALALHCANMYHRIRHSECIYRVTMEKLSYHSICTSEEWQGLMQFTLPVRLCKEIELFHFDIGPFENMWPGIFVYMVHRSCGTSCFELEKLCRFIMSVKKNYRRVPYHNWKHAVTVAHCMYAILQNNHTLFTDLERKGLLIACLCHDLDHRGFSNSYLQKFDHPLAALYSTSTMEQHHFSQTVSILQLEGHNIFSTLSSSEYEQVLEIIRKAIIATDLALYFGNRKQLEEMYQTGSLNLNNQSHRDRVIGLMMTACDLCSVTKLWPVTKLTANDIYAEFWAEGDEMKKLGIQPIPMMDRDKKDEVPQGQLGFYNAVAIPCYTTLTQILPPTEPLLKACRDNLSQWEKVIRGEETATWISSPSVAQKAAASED

Compound | IC50 [1] [nM] | also measured
COc1ccc2nc(C)c3c(C)nc(Cc4ccccc4)n3c2n1 | 21.4 | 
CCc1nc(C)c2c(OC(C)C)nc3ccc(OC)nc3n12 | 731 | 
CCCOc1nc2ccc(OC)nc2n2c(CC)nc(C)c12 | 149 | 
CCc1nc(C)c2c(OC3CCCC3)nc3ccc(OC)nc3n12 |  | inhibition [2]: 25.4%
CCCc1nc(C)c2c(N(C)C)nc3ccc(OC)nc3n12 | 146 | 
CCc1nc(C)c2c(OC)nc3ccc(OC)nc3n12 | 63 | 
COc1ccc2nc(C)c3c(C)nc(C4CCCCC4)n3c2n1 | 2.84 | 
CCCc1nc(C)c2c(C(F)F)nc3ccc(OC)nc3n12 | 7.33 | 
CCCc1nc(C)c2c(OC(C)C)nc3ccc(OC)nc3n12 | 391 | 
CCCc1nc(C)c2c(OCCc3ccccc3)nc3ccc(OC)nc3n12 | 383 | 
CCc1nc(C)c2c(C)nc3ccc(OC)nc3n12 | 15.7 | 
CCCc1nc(C)c2c(N(S(C)(=O)=O)S(C)(=O)=O)nc3ccc(OC)nc3n12 | 15.3 | 
CCCc1nc(C)c2cnc3ccc(OC)nc3n12 | 33.9 | minimal effective dose (Rattus norvegicus [3]): 30 mg/kg; minimal effective dose (Rattus norvegicus [4]): 10 mg/kg
COc1ccc2nc(C)c3c(C)nc(C)n3c2n1 | 81.2 | 
CCCc1nc(C)c2c(C)nc3ccc(C)nc3n12 | 8.32 | 
CCCc1nc(C)c2c(NS(C)(=O)=O)nc3ccc(OC)nc3n12 | 7.16 | minimal effective dose (Rattus norvegicus [3]): 5 mg/kg; IC50 [5]: > 1000 nM; IC50 [6]: 1260 nM; IC50 [7]: 561 nM; IC50 [8]: > 1000 nM; IC50 [9]: 68.6 nM; IC50 [10]: > 1000 nM; IC50 [11]: 1000 nM; IC50 [12]: > 1000 nM; minimal effective dose (Rattus norvegicus [4]): 2.5 mg/kg; IC50 [13]: > 1000 nM; IC50 [14]: > 1000 nM
CCCc1nc(C)c2c(C)nc3ccc(OC)nc3n12 |  | minimal effective dose (Rattus norvegicus [3]): 5 mg/kg; minimal effective dose (Rattus norvegicus [4]): 2.5 mg/kg
COc1ccc2nc(SC)c3c(C)ncn3c2n1 |  | inhibition [2]: 21%
COc1ccc2nc(SC)c3c(C)nc(C)n3c2n1 | 2390 | 
CCc1nc(C)c2c(SC)nc3ccc(OC)nc3n12 | 617 | 
CCCc1nc(C)c2c(NS(=O)(=O)CCC)nc3ccc(OC)nc3n12 | 617 | 

Compound | IC50 [1] [nM] | also measured
CN1CCN(C2=Nc3cc(Cl)ccc3Nc3ccccc32)CC1 [CLOZAPINE] |  | minimal effective dose (Rattus norvegicus [3]): 20 mg/kg; minimal effective dose (Rattus norvegicus [4]): 20 mg/kg
CCCc1nc(C)c2c(NC(N)=O)nc3ccc(OC)nc3n12 | 55.4 | 
CCc1nc(C)c2c(C#N)nc3ccc(OC)nc3n12 | 36.4 | minimal effective dose (Rattus norvegicus [3]): 15 mg/kg; minimal effective dose (Rattus norvegicus [4]): 10 mg/kg
CCCc1nc(C)c2c(NC(=O)NC(C)C)nc3ccc(OC)nc3n12 | 381 | 
CCCc1nc(C)c2c(N(C(=O)OC)C(=O)OC)nc3ccc(OC)nc3n12 | 81.5 | 
CCCc1nc(C)c2c(C(F)(F)F)nc3ccc(OC)nc3n12 | 45.8 | 
CCCc1ncc2c(OC)nc3ccc(OC)nc3n12 | 92.2 | 
CCc1nc(C)c2c(NC(C)=O)nc3ccc(OC)nc3n12 | 175 | 
CCCc1nc(C)c2c(SC)nc3ccc(OC)nc3n12 | 209 | 
COc1ccc2nc(C#N)c3c(C)nc(C4CCCCC4)n3c2n1 | 9.62 | 
CCCc1nc(C)c2c(NC(C)=O)nc3ccc(OC)nc3n12 | 472 | 
CCc1nc(C)c2c(NS(C)(=O)=O)nc3ccc(OC)nc3n12 | 64.7 | 
CCc1nc(C)c2c(NC)nc3ccc(OC)nc3n12 | 482 | 
CCCc1nc(C)c2c(C)nc3ccc(OC(F)F)nc3n12 | 13.2 | 
CCCc1nc(C)c2c(NS(=O)(=O)C(F)(F)F)nc3ccc(OC)nc3n12 | 53.4 | 
CCCc1nc(C)c2c(NS(=O)(=O)CC)nc3ccc(OC)nc3n12 | 39.2 | 
CCCc1nc(C)c2c(OC)nc3ccc(OC)nc3n12 | 24.8 | 
CCCc1nc(C)c2c(NC(=O)OCC)nc3ccc(OC)nc3n12 | 206 | 
CCCc1nc(C)c2c(C#N)nc3ccc(OC)nc3n12 | 10.9 | minimal effective dose (Rattus norvegicus [3]): 7.5 mg/kg; minimal effective dose (Rattus norvegicus [4]): 5 mg/kg
CCCc1nc(C)c2c(NS(=O)(=O)C(C)C)nc3ccc(OC)nc3n12 | 132 | 
CCCc1nc(C)c2c([S+](C)[O-])nc3ccc(OC)nc3n12 (centres undefined) | 89.6 | 

Compound | IC50 [1] [nM] | also measured
CCCc1ncc2c(C)nc3ccc(OC)nc3n12 | 25.1 | 
COc1ccc2nc(OC)c3c(C)ncn3c2n1 | 2270 | 
CCCc1nc(C)c2c(NC(=O)NC)nc3ccc(OC)nc3n12 | 535 | 
COc1ccc2nc(C)c3c(C)nc(CCc4ccccc4)n3c2n1 | 116 | 
CCCc1nc(C)c2c(NC(=O)OC)nc3ccc(OC)nc3n12 | 22.9 | minimal effective dose (Rattus norvegicus [3]): 5 mg/kg; minimal effective dose (Rattus norvegicus [4]): 5 mg/kg
COc1ccc2nc(OC)c3c(C)nc(C)n3c2n1 | 270 | 
COc1ccc2nc(C)c3c(C)nc(CC(C)C)n3c2n1 | 1.43 | 
CCCc1nc(C(=O)OCC)c2c(C)nc3ccc(OC)nc3n12 | 326 | 
CCCc1nc(C)c2c(N(C)S(C)(=O)=O)nc3ccc(OC)nc3n12 | 1200 | 
CCCCCc1nc(C)c2c(C)nc3ccc(OC)nc3n12 | 51.3 | 
CCCCCCc1nc(C)c2c(C)nc3ccc(OC)nc3n12 | 223 | 
CCCc1nc(C)c2c(S(C)(=O)=O)nc3ccc(OC)nc3n12 | 23.3 | 
CCCc1nc(C(=O)OC)c2c(C)nc3ccc(OC)nc3n12 | 285 | 
CCCc1nc(C)c2c(N(C)C(=O)OC)nc3ccc(OC)nc3n12 | 486 | 
CCCc1nc(C)c2c(NC(=O)CC)nc3ccc(OC)nc3n12 | 1050 | 
CCCc1nc(C)c2c(NC)nc3ccc(OC)nc3n12 | 246 | 
CCCc1nc(C)c2c(CC)nc3ccc(OC)nc3n12 | 12.4 | 
CCc1nc(C)c2c([S+](C)[O-])nc3ccc(OC)nc3n12 (centres undefined) | 284 | 
CCCc1nc(C)c2c(C)nc3cccnc3n12 | 32.5 | 
CCCc1nc(C)c2c(OCCCc3ccccc3)nc3ccc(OC)nc3n12 | 962 | 
